Series [1] relates to Rattus norvegicus. As to the kind of experiment: Increase in liver weight in Wistar rat at 463 umol/kg/day administered through diet for 4 days. It is filed as ADME, organism-based. The following applies: in vivo, po, 96 h.
Series [2] deals with Rattus norvegicus. As to the kind of experiment: Hypolipidemic activity in Wistar rat assessed as reduction in plasma triglyceride level at 463 umol/kg/day administered through diet for 4 days. In kind it is functional. The settings on record: 96 h.
Series [3] deals with Rattus norvegicus. As to the kind of experiment: Hypolipidemic activity in Wistar rat assessed as reduction in plasma cholesterol level at 463 umol/kg/day administered through diet for 4 days. In kind it is functional. The settings on record: 96 h. Summed up:
(§1)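 Young male Wistar rats, 170-190 g initial weight, groups of six, given compound mixed thoroughly into Purina Lab Chow ad libitum for 4 or 10 days as stated. Daily dose calculated from food consumption and body weight. Bled by cardiac puncture at end of treatment; plasma cholesterol measured by automated procedure. Expressed as percent reduction versus simultaneous untreated control group; Student's t test.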

For series [4], the system named is Rattus norvegicus. As to the kind of experiment: Hypolipidemic activity in Wistar rat assessed as reduction in plasma triglyceride level at 369 umol/kg/day administered through diet for 4 days. The settings on record: 96 h. It is filed as functional. Summed up: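 Young male Wistar rats, 170-190 g at start, six per group, given compound mixed into Purina Lab Chow, fed ad libitum for 4 or 10 days. Daily dose calculated from food consumption and body weight. Rats bled by cardiac puncture at end of treatment. Plasma triglycerides determined by automated procedure. Expressed as percent reduction versus a concurrent untreated control group, Student's t test.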

Series [5] relates to Rattus norvegicus. As to the kind of experiment: Increase in liver weight in Wistar rat at 369 umol/kg/day administered through diet for 4 days. It is filed as ADME, organism-based. The following applies: in vivo, po, 96 h.
In series [6] the test system is Rattus norvegicus. As to the kind of experiment: Hypolipidemic activity in Wistar rat assessed as reduction in plasma cholesterol level at 369 umol/kg/day administered through diet for 4 days. It is filed as functional. The following applies: 96 h. Summed up: (§2)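 Young male Wistar rats, 170-190 g at start, in groups of six, given compound mixed into Purina Lab Chow ad libitum for 4 or 10 days as stated. Daily dose was calculated from food consumption and body weight. Plasma was taken by cardiac puncture at the end and cholesterol measured by automated procedure. Results are % reduction versus a concurrent untreated control group, with Student's t test.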

The subject of series [7] is Rattus norvegicus. As to the kind of experiment: Increase in liver weight in Wistar rat at 944 umol/kg/day administered through diet for 10 days. The settings on record: in vivo, po, 240 h. In kind it is ADME, organism-based.
For series [8], the system named is Rattus norvegicus. As to the kind of experiment: Increase in liver weight in Wistar rat at 303 umol/kg/day administered through diet for 10 days. In kind it is ADME, organism-based. The following applies: in vivo, po, 240 h.
Series [9] has as its system Rattus norvegicus. As to the kind of experiment: Increase in cholesterol level in Wistar rat liver at 303 umol/kg/day administered through diet for 10 days. It is filed as ADME, organism-based. The following applies: in vivo, po, 240 h.
Series [10] relates to Rattus norvegicus. As to the kind of experiment: Hypolipidemic activity in Wistar rat assessed as reduction in plasma triglyceride level at 944 umol/kg/day administered through diet for 10 days. It is filed as functional. The settings on record: 240 h.
The subject of series [11] is Rattus norvegicus. As to the kind of experiment: Hypolipidemic activity in Wistar rat assessed as reduction in plasma triglyceride level at 89 umol/kg/day administered through diet for 10 days. In kind it is functional. The following applies: 240 h.
Series [12] has as its system Rattus norvegicus. As to the kind of experiment: Hypolipidemic activity in Wistar rat assessed as reduction in plasma cholesterol level at 944 umol/kg/day administered through diet for 10 days. The following applies: 240 h. It is filed as functional. Summed up: (§3)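 Young male Wistar rats (initial weight 170-190 g), groups of six, fed compound mixed into Purina Lab Chow ad libitum for 4 or 10 days; daily dose calculated from food consumption and body weight. Bled by cardiac puncture; plasma cholesterol and triglycerides by automated procedures; percent reduction versus simultaneous untreated controls, Student's t test.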

The subject of series [13] is Rattus norvegicus. As to the kind of experiment: Increase in cholesterol level in Wistar rat liver at 944 umol/kg/day administered through diet for 10 days. The following applies: in vivo, po, 240 h. It is filed as ADME, organism-based.
Series [14] deals with Rattus norvegicus. As to the kind of experiment: Increase in cholesterol level in Wistar rat liver at 89 umol/kg/day administered through diet for 10 days. In kind it is ADME, organism-based. The settings on record: in vivo, po, 240 h.
The subject of series [15] is Rattus norvegicus. As to the kind of experiment: Hypolipidemic activity in Wistar rat assessed as reduction in plasma triglyceride level at 303 umol/kg/day administered through diet for 10 days. It is filed as functional. The following applies: 240 h. Summed up:
(§4)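 Young male Wistar rats, 170-190 g initial weight, six per group, fed drug mixed thoroughly into Purina Lab Chow ad libitum for the stated days; daily dose calculated from food consumption and body weight. Bled by cardiac puncture at end; plasma cholesterol and triglycerides by automated procedures, expressed as percent reduction versus simultaneous untreated controls; Student's t test.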

Series [16] deals with Rattus norvegicus. As to the kind of experiment: Hypolipidemic activity in Wistar rat assessed as reduction in plasma cholesterol level at 89 umol/kg/day administered through diet for 10 days. It is filed as functional. The settings on record: 240 h. Summed up:
as §3

In series [17] the test system is Rattus norvegicus. As to the kind of experiment: Hypolipidemic activity in Wistar rat assessed as reduction in plasma cholesterol level at 303 umol/kg/day administered through diet for 10 days. The following applies: 240 h. In kind it is functional. Summed up:
as §2

Series [18] concerns Rattus norvegicus. As to the kind of experiment: Increase in liver weight in Wistar rat at 89 umol/kg/day administered through diet for 10 days. In kind it is ADME, organism-based. The settings on record: in vivo, po, 240 h.
Series [19] has as its system Rattus norvegicus. As to the kind of experiment: Increase in liver weight in Wistar rat at 417 umol/kg/day administered through diet for 4 days. It is filed as ADME, organism-based. The following applies: in vivo, po, 96 h.
Series [20] concerns Rattus norvegicus. As to the kind of experiment: Hypolipidemic activity in Wistar rat assessed as reduction in plasma triglyceride level at 417 umol/kg/day administered through diet for 4 days. The settings on record: 96 h. It is filed as functional.
The test system of series [21] is Rattus norvegicus. As to the kind of experiment: Hypolipidemic activity in Wistar rat assessed as reduction in plasma cholesterol level at 417 umol/kg/day administered through diet for 4 days. In kind it is functional. The following applies: 96 h. Summed up: as §1
In series [22] the test system is Rattus norvegicus. As to the kind of experiment: Increase in liver weight in Wistar rat at 428 umol/kg/day administered through diet for 4 days. It is filed as ADME, organism-based. The settings on record: in vivo, po, 96 h.
For series [23], the system named is Rattus norvegicus. As to the kind of experiment: Increase in liver weight in Wistar rat at 471 umol/kg/day administered through diet for 4 days. In kind it is ADME, organism-based. The settings on record: in vivo, po, 96 h.
For series [24], the system named is Rattus norvegicus. As to the kind of experiment: Hypolipidemic activity in Wistar rat assessed as reduction in plasma triglyceride level at 471 umol/kg/day administered through diet for 4 days. In kind it is functional. The settings on record: 96 h.
Series [25] has as its system Rattus norvegicus. As to the kind of experiment: Hypolipidemic activity in Wistar rat assessed as reduction in plasma cholesterol level at 471 umol/kg/day administered through diet for 4 days. The following applies: 96 h. In kind it is functional. Summed up:
as §1

The test system of series [26] is Rattus norvegicus. As to the kind of experiment: Hypolipidemic activity in Wistar rat assessed as reduction in plasma triglyceride level at 291 umol/kg/day administered through diet for 4 days. It is filed as functional. The settings on record: 96 h. Summed up: as §4
In series [27] the test system is Rattus norvegicus. As to the kind of experiment: Hypolipidemic activity in Wistar rat assessed as reduction in plasma cholesterol level at 291 umol/kg/day administered through diet for 4 days. In kind it is functional. The following applies: 96 h. Summed up: as §2
For series [28], the system named is Rattus norvegicus. As to the kind of experiment: Increase in liver weight in Wistar rat at 291 umol/kg/day administered through diet for 4 days. In kind it is ADME, organism-based. The following applies: in vivo, po, 96 h.

As a reminder, the inhibition in vivo is how much of the control response was suppressed. Take `CCCCCCCCCCCCCCSc1ccc(C(=O)O)s1`: the Activity with Rattus norvegicus [1] amounted to 4%. Further, the inhibition in vivo at 463 µmol/kg in the series with Rattus norvegicus [2] turned out to be 61%; in the series with Rattus norvegicus [3] it was 15%.

For `CCCCCCCCCCCCCCOc1ccc(C(=O)C(Cl)(Cl)Cl)o1`, the inhibition in vivo at 369 µmol/kg was determined as 33% in the series on Rattus norvegicus [4] and 9% with Rattus norvegicus [6]. This compound also displayed an Activity in the series with Rattus norvegicus [5] of 6%.

Take `CCCCCCCCCCCCc1ccc(C(=O)CC(=O)OC)cc1`: the Activity is given as 20% with Rattus norvegicus [7]; 7% with Rattus norvegicus [8]; 97% in the series with Rattus norvegicus [9]; 151% with Rattus norvegicus [13]; 38% with Rattus norvegicus [14]; 8% in the series on Rattus norvegicus [18]. Besides, the inhibition in vivo at 944 µmol/kg was 84% in the series on Rattus norvegicus [10] and 53% in the series on Rattus norvegicus [12]. The inhibition in vivo at 89 µmol/kg with Rattus norvegicus [11] stood at 6%; in the series with Rattus norvegicus [16] it was 4%. For the same compound, the inhibition in vivo at 303 µmol/kg in the series with Rattus norvegicus [15] is 63%; with Rattus norvegicus [17] it was 37%.

In the series with Rattus norvegicus [19], `CCCCCCCCCCCCCCOc1ccc(C(=O)OC)c(OC)c1` yielded an Activity of 0%. The inhibition in vivo at 417 µmol/kg with Rattus norvegicus [20] was 0%; with Rattus norvegicus [21] it was 7%.

`CCCCCCCCCCCCCCSc1ccc(C(=O)O)cc1`: the Activity in the series with Rattus norvegicus [22] is given as 6%.

On to `CCCCCCCCCCCCCCOc1ccc(C(=O)O)c(C)c1`, for which the Activity in the series on Rattus norvegicus [23] stood at 5%. Besides, the inhibition in vivo at 471 µmol/kg in the series with Rattus norvegicus [24] stood at 27%; with Rattus norvegicus [25], 6%.

Turning to `CCCCCCCCCCCCCCOc1ccc(C(=O)O)c(OCCCCCCCCCCCCCC)c1`, the inhibition in vivo at 291 µmol/kg with Rattus norvegicus [26] and in the series with Rattus norvegicus [27] was 0% throughout. Besides, the Activity in the series on Rattus norvegicus [28] is on record as 7%.

Values taken from ChEMBL document CHEMBL3272012, “5-(Tetradecyloxy)-2-furancarboxylic acid and related hypolipidemic fatty acid-like alkyloxyarylcarboxylic acids” (J Med Chem, 1977).
